Source: ChEMBL document CHEMBL1144293, “4-(2-Pyridyl)piperazine-1-benzimidazoles as potent TRPV1 antagonists” (Bioorg Med Chem Lett, 2005)

Experiments:
[1] = biological target: T1, Transient receptor potential cation channel subfamily V member 1 (Homo sapiens, UniProt Q8NER1); test: Antagonist activity in pH 5.5-induced FLIPR assays in HEK293 cells expressing human TRPV1; format: functional, cell-based
In short: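 Human TRPV1-expressing HEK293 line stimulated by low pH (pH 5.5) as agonist; antagonism measured as inhibition of calcium influx by FLIPR. IC50 reported as mean ± SEM from at least three determinations.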

[2] = biological target: T1, Transient receptor potential cation channel subfamily V member 1; test: Antagonist activity in capsaicin-induced FLIPR assays in HEK293 cells expressing human TRPV1; format: functional, cell-based
In short: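 HEK293 cells stably expressing human TRPV1; channel activated with 100 nM capsaicin and block of the calcium influx read on a fluorometric imaging plate reader (FLIPR). IC50 given as mean ± SEM of at least three determinations.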

[3] = Cmax value in rat at single dose of 30 mg/kg oral dose; format: ADME, organism-based; parameters: dose 30 mg/kg, route oral; settings: in vivo
In short: (§1)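 Rat pharmacokinetics: systemic exposure estimated after a single 3 mg/kg intravenous dose and, separately, a single 30 mg/kg oral dose. Parameters derived include Vd, CL, terminal t1/2, Tmax, Cmax and oral bioavailability (F%).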

[4] = Clearance value in rat at single dose of 3 mg/kg intravenously; format: ADME, organism-based; parameters: dose 3 mg/kg, route intravenous; settings: in vivo, iv; in short: as §1
[5] = Time taken for cmax value in rat at single dose of 30 mg/kg oral dose; format: ADME, organism-based; parameters: dose 30 mg/kg, route oral; settings: in vivo; in short: as §1
[6] = Clearance value in rat at single dose of 3 mg/kg iv dose; settings: in vivo
[7] = Bioavailability in rat at single dose of 30 mg/kg orally; settings: in vivo, oral
[8] = Terminal half life value in rat at single dose of 3 mg/kg iv dose; settings: in vivo
[9] = Bioavailability in rat (single dose 30 mg/kg p.o.); format: ADME, organism-based; settings: in vivo, po; in short: as §1
[10] = Terminal half life value in rat at single dose of 3 mg/kg intravenously; format: ADME, organism-based; parameters: dose 3 mg/kg, route intravenous; settings: in vivo, iv; in short: as §1
[11] = Volume distribution in rat at single dose of 3 mg/kg intravenously; format: ADME, organism-based; parameters: dose 3 mg/kg, route intravenous; settings: in vivo, iv; in short: as §1

T1 sequence (Q8NER1 whole entry): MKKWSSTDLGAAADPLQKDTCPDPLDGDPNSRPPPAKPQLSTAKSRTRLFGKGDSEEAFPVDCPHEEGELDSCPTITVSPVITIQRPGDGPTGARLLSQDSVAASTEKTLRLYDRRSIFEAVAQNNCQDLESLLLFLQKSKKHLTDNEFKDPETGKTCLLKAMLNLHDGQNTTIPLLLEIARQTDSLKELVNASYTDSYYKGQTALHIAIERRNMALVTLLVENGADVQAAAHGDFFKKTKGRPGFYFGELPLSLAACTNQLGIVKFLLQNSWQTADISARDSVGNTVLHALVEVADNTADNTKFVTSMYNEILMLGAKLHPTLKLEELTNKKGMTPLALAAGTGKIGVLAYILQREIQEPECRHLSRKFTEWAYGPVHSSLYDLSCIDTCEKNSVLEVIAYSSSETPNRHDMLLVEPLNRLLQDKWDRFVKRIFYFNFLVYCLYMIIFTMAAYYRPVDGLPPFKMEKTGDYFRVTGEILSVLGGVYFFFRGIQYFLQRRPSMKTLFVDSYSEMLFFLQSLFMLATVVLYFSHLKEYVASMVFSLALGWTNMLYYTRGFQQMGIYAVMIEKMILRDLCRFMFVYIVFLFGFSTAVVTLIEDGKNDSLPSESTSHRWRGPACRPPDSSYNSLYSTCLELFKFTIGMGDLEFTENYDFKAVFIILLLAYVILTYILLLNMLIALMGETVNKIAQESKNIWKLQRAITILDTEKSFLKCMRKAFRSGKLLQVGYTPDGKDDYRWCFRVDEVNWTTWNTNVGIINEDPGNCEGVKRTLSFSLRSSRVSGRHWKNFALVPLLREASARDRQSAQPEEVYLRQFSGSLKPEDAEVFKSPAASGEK

| SMILES | IC50 [1] [nM] | IC50 [2] [nM] | further results |
| --- | --- | --- | --- |
| CC(C)(C)c1ccc2oc(N3CCN(c4ncccc4Cl)CC3)nc2c1 | > 10000 | 2140 |  |
| C[C@@H]1CN(c2ncccc2Cl)CCN1c1nc2cc(C(C)(C)C)ccc2o1 | 1410 |  |  |
| C[C@@H]1CN(c2nsnc2Cl)CCN1c1nc2ccc(C(C)(C)C)cc2[nH]1 | > 10000 | 776 |  |
| Cc1cc2nc(N3CCN(c4ncccc4Cl)C[C@H]3C)[nH]c2cc1C | 10000 | 113 |  |
| Cc1cc2nc(N3CCN(c4ncccc4Cl)CC3)n(C)c2cc1C | > 25000 | 5450 |  |
| C[C@@H]1CN(c2ncccc2Cl)CCN1c1nc2ccc(Cl)cc2[nH]1 |  | 325 |  |
| Cc1cc2nc(N3CCN(c4ncccc4Cl)C[C@@H]3C)[nH]c2cc1C | > 25000 | 5770 |  |
| C[C@@H]1CN(c2ncccc2Cl)CCN1c1nc2ccc(C(C)(C)C)cc2[nH]1 | 104 | 90.4 | Cmax [3]: 300 ng/mL; clearance [4]: 134 mL/min/kg; Tmax [5]: 180 min; clearance [6]: 133 mL/min/kg; bioavailability [7]: 19.7%; half-life [8]: 36 min; bioavailability [9]: 19.7%; half-life [10]: 35.4 min; Vd [11]: 6.87 L/kg |
| C[C@@H]1CN(c2ncccc2C(F)(F)F)CCN1c1nc2ccc(C(C)(C)C)cc2[nH]1 | 1780 | 32.4 |  |
| CC(C)(C)c1ccc2nc(N3CCN(c4ncccc4Cl)CC3)[nH]c2c1 | 1690 | 136 |  |
| COc1ccc2nc(N3CCN(c4ncccc4Cl)C[C@H]3C)[nH]c2c1 |  | 665 |  |
| Cc1cccnc1N1CCN(c2nc3ccc(C(C)(C)C)cc3[nH]2)[C@H](C)C1 | 597 |  |  |
| CC(C)(C)c1ccc(NC(=O)N2CCN(c3ncccc3Cl)CC2)cc1 |  |  | bioavailability [9]: 15% |
| C[C@H]1CN(c2ncccc2Cl)CCN1c1nc2ccc(C(C)(C)C)cc2[nH]1 | 3610 | 948 |  |
